{"source": "ChEMBL document CHEMBL1144782", "about": "“Isoindolo[2,1-a]quinoxaline derivatives, novel potent antitumor agents with dual inhibition of tubulin polymerization and topoisomerase I” (2008)", "key": {"[1]": {"tested_on": "MOLT-4", "test": "Antitumor activity against human MOLT4 cells", "assay_type": "functional", "procedure,_shortened": "(§1)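 Run by the NCI in its in vitro disease-oriented screen of about 60 human tumour cell lines. For each line it reports pGI50 (50% net growth inhibition), pTGI (total growth inhibition) and pLC50 (50% net cell death), each as –log molar concentration. Where an effect was not reached within the tested range, the highest tested concentration was used.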"}, "[2]": {"tested_on": "UACC-257", "test": "Antitumor activity against human UACC257 cells", "assay_type": "functional", "procedure,_shortened": "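NCI 60-cell-line screen. Parameters were GI50 (50% net growth inhibition), TGI and LC50, each reported as –log molar concentration. Where an effect was not reached within the tested range, the highest tested concentration was used in the calculation.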"}, "[3]": {"tested_on": "RXF 393", "test": "Antitumor activity against human RXF393 cells", "assay_type": "functional", "procedure,_shortened": "as §1"}, "[4]": {"tested_on": "SK-MEL-28", "test": "Antitumor activity against human SKMEL28 cells", "assay_type": "functional", "procedure,_shortened": "as §1"}, "[5]": {"tested_on": "PC-3", "test": "Antitumor activity against human PC3 cells", "assay_type": "functional", "procedure,_shortened": "as §1"}, "[6]": {"tested_on": "HT-29", "test": "Antitumor activity against human HT29 cells", "assay_type": "functional", "procedure,_shortened": "as §1"}, "[7]": {"tested_on": "CCRF-CEM", "test": "Antitumor activity against human CCRF-CEM cells", "assay_type": "functional", "procedure,_shortened": "as §1"}, "[8]": {"tested_on": "A498", "test": "Antitumor activity against human A498 cells", "assay_type": "functional", "procedure,_shortened": "as §1"}, "[9]": {"tested_on": "OVCAR-8", "test": "Antitumor activity against human OVCAR8 cells", "assay_type": "functional", "procedure,_shortened": "as §1"}, "[10]": {"biological_target": "Tubulin (Sus scrofa) (UniProt P02554+P02550)", "sequence (P02550 whole entry, looked up)": "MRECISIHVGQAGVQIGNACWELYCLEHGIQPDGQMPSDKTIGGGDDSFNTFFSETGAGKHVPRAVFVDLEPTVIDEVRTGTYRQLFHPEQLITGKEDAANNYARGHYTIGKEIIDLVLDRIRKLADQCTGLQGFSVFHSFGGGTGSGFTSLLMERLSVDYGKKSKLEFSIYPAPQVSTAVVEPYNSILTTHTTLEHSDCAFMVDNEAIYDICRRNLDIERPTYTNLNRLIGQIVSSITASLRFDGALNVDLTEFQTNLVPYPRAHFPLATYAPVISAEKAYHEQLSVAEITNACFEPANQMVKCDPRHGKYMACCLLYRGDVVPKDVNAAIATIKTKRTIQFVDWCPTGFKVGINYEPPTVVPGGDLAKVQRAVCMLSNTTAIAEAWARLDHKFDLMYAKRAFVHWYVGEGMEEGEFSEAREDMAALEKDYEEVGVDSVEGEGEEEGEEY", "sequence (P02554 whole entry, looked up)": "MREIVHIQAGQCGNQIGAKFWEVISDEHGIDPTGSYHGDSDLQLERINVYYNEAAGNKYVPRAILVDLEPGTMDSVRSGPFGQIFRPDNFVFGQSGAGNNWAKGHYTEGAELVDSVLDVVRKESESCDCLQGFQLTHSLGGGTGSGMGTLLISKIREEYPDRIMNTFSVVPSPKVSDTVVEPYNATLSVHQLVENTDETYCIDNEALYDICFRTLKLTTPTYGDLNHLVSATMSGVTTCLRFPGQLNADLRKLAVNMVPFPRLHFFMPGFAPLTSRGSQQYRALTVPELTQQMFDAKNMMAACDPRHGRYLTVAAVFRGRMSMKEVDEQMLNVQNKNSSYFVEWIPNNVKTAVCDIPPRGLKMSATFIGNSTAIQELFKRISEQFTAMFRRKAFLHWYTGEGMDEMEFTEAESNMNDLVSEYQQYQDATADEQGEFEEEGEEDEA", "test": "Inhibition of pig brain tubulin polymerization"}, "[11]": {"tested_on": "HOP-92", "test": "Antitumor activity against human HOP92 cells", "assay_type": "functional", "procedure,_shortened": "as §1"}, "[12]": {"tested_on": "M14", "test": "Antitumor activity against human M14 cells", "assay_type": "functional", "procedure,_shortened": "as §1"}, "[13]": {"tested_on": "SN12C", "test": "Antitumor activity against human SN12C cells", "assay_type": "functional", "procedure,_shortened": "as §1"}, "[14]": {"test": "Antitumor activity against human […] cells", "assay_type": "functional", "procedure,_shortened": "as §1"}, "[15]": {"tested_on": "SNB-19", "test": "Antitumor activity against human SNB19 cells", "assay_type": "functional", "procedure,_shortened": "as §1"}, "[16]": {"tested_on": "MCF7", "test": "Growth inhibition of human multidrug-resistant MCF7 cells after 72 hrs by MTT assay", "assay_type": "functional", "conditions": "MCF7, 72 h", "procedure,_shortened": "(§2)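 Growth inhibition by MTT after 72 h incubation. Resistant sublines: LoVoDoxo and MCF-7 MDR were kept in 0.1 µg/mL doxorubicin; CEMVbl-100 was selected against vinblastine. GI50 given as mean ± SEM of three independent experiments. Resistance index is resistant-line GI50 over parental GI50.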"}, "[17]": {"tested_on": "HOP-62", "test": "Antitumor activity against human HOP62 cells", "assay_type": "functional", "procedure,_shortened": "as §1"}, "[18]": {"tested_on": "MCF7", "test": "Growth inhibition of human MCF7 cells after 72 hrs by MTT assay", "assay_type": "functional", "conditions": "MCF7, 72 h", "procedure,_shortened": "as §2"}, "[19]": {"tested_on": "NCI-H522", "test": "Antitumor activity against human NCI-H522 cells", "assay_type": "functional", "procedure,_shortened": "as §1"}, "[20]": {"tested_on": "EKVX", "test": "Antitumor activity against human EKVX cells", "assay_type": "functional", "procedure,_shortened": "as §1"}, "[21]": {"tested_on": "MDA-MB-435", "test": "Antitumor activity against human MDA-MB-435 cells", "assay_type": "functional", "procedure,_shortened": "as §1"}, "[22]": {"conditions": "read-out: Log LC50 (the source's name) (converted)"}}, "data": [{"smiles": "Cc1cccc2c1[nH]c(=O)c1c3ccccc3cn21", "values": [{"measurement": "GI50", "setting": "[1]", "value": 1.82, "unit": "µM"}, {"measurement": "LC50", "setting": "[1]", "value": 20.9, "unit": "µM"}, {"measurement": "TGI", "setting": "[1]; read-out: pTGI (converted)", "value": 5.62, "unit": "µM"}, {"measurement": "GI50", "setting": "[2]", "value": 16.6, "unit": "µM"}, {"measurement": "LC50", "setting": "[2]", "value": "> 100", "unit": "µM"}, {"measurement": "TGI", "setting": "[2]; read-out: pTGI (converted)", "value": 93.3, "unit": "µM"}, {"measurement": "GI50", "setting": "[3]", "value": 9.12, "unit": "µM"}, {"measurement": "CC50", "setting": "[3]; [22]", "value": "> 100", "unit": "µM"}, {"measurement": "TGI", "setting": "[3]; read-out: pTGI (converted)", "value": 38, "unit": "µM"}, {"measurement": "GI50", "setting": "[4]", "value": 6.92, "unit": "µM"}, {"measurement": "CC50", "setting": "[4]; [22]", "value": "> 100", "unit": "µM"}, {"measurement": "TGI", "setting": "[4]; read-out: pTGI (converted)", "value": "> 100", "unit": "µM"}, {"measurement": "GI50", "setting": "[5]", "value": 3.89, "unit": "µM"}, {"measurement": "LC50 (50% net cell death)", "setting": "[5]", "value": "> 100", "unit": "µM"}, {"measurement": "TGI", "setting": "[5]; read-out: pTGI (converted)", "value": 44.7, "unit": "µM"}, {"measurement": "GI50", "setting": "[6]", "value": 2.19, "unit": "µM"}, {"measurement": "LC50", "setting": "[6]", "value": 36.3, "unit": "µM"}, {"measurement": "TGI", "setting": "[6]; read-out: pTGI (converted)", "value": 13.2, "unit": "µM"}, {"measurement": "GI50", "setting": "[7]", "value": 1.2, "unit": "µM"}, {"measurement": "LC50", "setting": "[7]", "value": 74.1, "unit": "µM"}, {"measurement": "TGI", "setting": "[7]; read-out: pTGI (converted)", "value": 12.6, "unit": "µM"}, {"measurement": "GI50", "setting": "[8]", "value": 16.2, "unit": "µM"}, {"measurement": "CC50", "setting": "[8]; [22]", "value": "> 100", "unit": "µM"}, {"measurement": "TGI", "setting": "[8]; read-out: pTGI (converted)", "value": 41.7, "unit": "µM"}, {"measurement": "GI50", "setting": "[9]", "value": 3.55, "unit": "µM"}, {"measurement": "LC50 (50% net cell death)", "setting": "[9]", "value": "> 100", "unit": "µM"}, {"measurement": "TGI", "setting": "[9]; read-out: pTGI (converted)", "value": "> 100", "unit": "µM"}, {"measurement": "Activity", "setting": "[10]", "value": "> 10", "unit": "µM"}, {"measurement": "GI50", "setting": "[11]", "value": 3.98, "unit": "µM"}, {"measurement": "LC50", "setting": "[11]", "value": "> 100", "unit": "µM"}, {"measurement": "TGI", "setting": "[11]; read-out: pTGI (converted)", "value": 32.4, "unit": "µM"}, {"measurement": "GI50", "setting": "[12]", "value": 12.6, "unit": "µM"}, {"measurement": "CC50", "setting": "[12]; [22]", "value": 77.6, "unit": "µM"}, {"measurement": "TGI", "setting": "[12]; read-out: pTGI (converted)", "value": 30.9, "unit": "µM"}, {"measurement": "GI50", "setting": "[13]", "value": 1.82, "unit": "µM"}, {"measurement": "LC50", "setting": "[13]", "value": "> 100", "unit": "µM"}, {"measurement": "TGI", "setting": "[13]; read-out: pTGI (converted)", "value": 19.1, "unit": "µM"}, {"measurement": "GI50", "setting": "[14]", "value": 2.4, "unit": "µM"}, {"measurement": "LC50", "setting": "[14]", "value": "> 100", "unit": "µM"}, {"measurement": "TGI", "setting": "[14]; read-out: pTGI (converted)", "value": 17.4, "unit": "µM"}, {"measurement": "GI50", "setting": "[15]", "value": 15.5, "unit": "µM"}, {"measurement": "CC50", "setting": "[15]; [22]", "value": "> 100", "unit": "µM"}, {"measurement": "TGI", "setting": "[15]; read-out: pTGI (converted)", "value": 47.9, "unit": "µM"}, {"measurement": "GI50", "setting": "[16]", "value": 8.1, "unit": "µM"}, {"measurement": "GI50", "setting": "[17]", "value": 3.55, "unit": "µM"}, {"measurement": "LC50 (50% net cell death)", "setting": "[17]", "value": 51.3, "unit": "µM"}, {"measurement": "TGI", "setting": "[17]; read-out: pTGI (converted)", "value": 15.1, "unit": "µM"}, {"measurement": "GI50", "setting": "[18]", "value": 3.7, "unit": "µM"}, {"measurement": "GI50", "setting": "[19]", "value": 6.46, "unit": "µM"}, {"measurement": "CC50", "setting": "[19]; [22]", "value": "> 100", "unit": "µM"}, {"measurement": "TGI", "setting": "[19]; read-out: pTGI (converted)", "value": 64.6, "unit": "µM"}, {"measurement": "GI50", "setting": "[20]", "value": 5.62, "unit": "µM"}, {"measurement": "LC50 (50% net cell kill)", "setting": "[20]", "value": "> 100", "unit": "µM"}, {"measurement": "TGI", "setting": "[20]; read-out: pTGI (converted)", "value": 44.7, "unit": "µM"}, {"measurement": "GI50", "setting": "[21]", "value": 3.16, "unit": "µM"}]}]}
